Experimental data published in ChEMBL document CHEMBL4138308, “Simultaneous Targeting of RGD-Integrins and Dual Murine Double Minute Proteins in Glioblastoma Multiforme” (J Med Chem, 2018).
pIC50: −log10 of the molar value. Activity calls are given as the source filed them. No cut-off for these calls is given here.

What was measured:
Integrin alpha-V/beta-3 = Integrin alpha-V/beta-3 (Homo sapiens, UniProt P05106+P06756); test: Inhibition of vitronectin binding to human alphaVbeta3 integrin after 1 hr by ELISA; type: protein-complex assay
Outline: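 Plates coated overnight at 4 °C with vitronectin 1.0 μg/mL in carbonate buffer pH 9.6, blocked 1 h with TSB (Ca2+, Mg2+, Mn2+, 1% BSA). Soluble human αvβ3 (final 1.0 μg/mL) with inhibitor (final 0.128–400 nM) 1 h at room temperature; detection by anti-CD51/61 then peroxidase secondary, absorbance 405 nm. Duplicates; IC50 from curve inflection point; internal standard per plate.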

Integrin alpha-5/beta-1 = Integrin alpha-5/beta-1 (Homo sapiens, UniProt P05556+P08648); test: Inhibition of fibronectin binding to soluble alpha5beta1 integrin (unknown origin) after 1 hr by ELISA; type: protein-complex assay
Homo sapiens [1] = species: Homo sapiens; conditions: 100 nM
U-87 MG [2] = test: Anti-invasive activity in human U87MG cells at 10 uM after 24 hrs by transwell assay; type: functional, U-87MG ATCC
Outline: (§1)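 U87MG cells suspended in serum-free medium (60,000 cells), treated at 10 μM (each agent at 10 μM when combined), placed in upper chamber of Matrigel-coated (0.32 mg/mL) transwell; lower chamber RPMI with 10% FBS. Invasion 24 h at 37 °C; cells on lower membrane surface fixed with p-formaldehyde, crystal violet stained, counted in five random fields per filter. Mean ± SEM vs DMSO control.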

U-87 MG [3] = test: Antiproliferative activity against human U87MG cells after 72 hrs by MTS assay
Homo sapiens [4] = species: Homo sapiens; conditions: 100 nM; remark: listed apart in the source
Homo sapiens [5] = species: Homo sapiens; conditions: 100 nM; remark: listed apart in the source
Homo sapiens [6] = species: Homo sapiens; conditions: 100 nM; remark: listed apart in the source
T98G [7] = test: Antiproliferative activity against human T98G cells harboring p53 mutant at nanomolar concentration after 72 hrs by MTS assay; type: functional, cell-based
Outline: (§2)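 Cells seeded ~5000 cells/cm2, after 24 h medium replaced with compound in DMSO (DMSO 1% v/v in controls), alone or in combination at 100 nM each, or concentration series (U87MG 1–100 nM). 72 h exposure; proliferation read by MTS, expressed as % of DMSO control (mean ± SEM, N = 3); IC50 from sigmoid dose–response fit.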

Homo sapiens [8] = species: Homo sapiens; conditions: 100 nM; remark: listed apart in the source
T98G [9] = test: Antiproliferative activity against human T98G cells harboring p53 mutant at micromolar concentration after 72 hrs by MTS assay; type: functional, cell-based; outline: as §2
U-87 MG [10] = test: Anti-invasive activity in human U87MG cells at 10 uM after 24 hrs in presence of MDM2 inhibitor nutlin-3 and MDM4 inhibitor SJ-1722550 by transwell assay; type: functional, cell-based; conditions: U-87MG ATCC; outline: as §1
[11] = biological target: T1, Protein Mdm4 (Homo sapiens) (UniProt O15151); test: Displacement of p53 from MDM4 in human SHSY-5Y cells at 100 uM incubated for 10 mins by sandwich ELISA method relative to control; type: cell-based
T1 sequence (whole entry): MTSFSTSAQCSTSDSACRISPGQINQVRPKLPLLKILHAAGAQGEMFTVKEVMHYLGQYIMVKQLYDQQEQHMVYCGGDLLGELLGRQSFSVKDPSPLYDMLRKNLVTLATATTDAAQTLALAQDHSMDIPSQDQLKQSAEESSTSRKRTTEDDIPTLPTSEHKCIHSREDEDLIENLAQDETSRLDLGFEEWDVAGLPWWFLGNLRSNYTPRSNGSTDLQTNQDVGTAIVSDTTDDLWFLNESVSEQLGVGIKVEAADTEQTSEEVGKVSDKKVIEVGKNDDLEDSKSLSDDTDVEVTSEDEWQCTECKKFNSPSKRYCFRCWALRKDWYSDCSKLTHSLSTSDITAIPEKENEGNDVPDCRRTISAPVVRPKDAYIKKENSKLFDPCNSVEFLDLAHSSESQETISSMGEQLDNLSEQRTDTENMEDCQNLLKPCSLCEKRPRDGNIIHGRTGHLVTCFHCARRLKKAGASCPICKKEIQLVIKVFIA
Outline: (§3)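 Native complexes in cell lysates (U87MG for p53/MDM2; SHSY-5Y for p53/MDM4). Compound incubated with lysate 10 min at room temperature, then 90 min in wells precoated with anti-MDM2 or anti-MDM4; blocked with 1% BSA, anti-p53 (1:250) 90 min, HRP secondary 60 min, TMB read at 450 nm. Blanks lacked anti-p53. Mean of three determinations.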

U-87 MG [12] = test: Antiproliferative activity against human U87MG cells at 100 nM after 72 hrs in presence of MDM2 inhibitor nutlin-3 and MDM4 inhibitor SJ-1722550 by MTS assay; type: functional, cell-based; conditions: U-87MG ATCC; outline: as §2
[13] = biological target: E3 ubiquitin-protein ligase Mdm2 (Homo sapiens, UniProt Q00987); test: Displacement of p53 from MDM2 in human U87MG cells at 100 uM incubated for 10 mins by sandwich ELISA method relative to control; type: cell-based; outline: as §3
U-87 MG [14] = test: Antiproliferative activity against human U87MG cells at 100 nM after 72 hrs in presence of MDM2 inhibitor nutlin-3 by MTS assay; type: functional, cell-based; conditions: U-87MG ATCC; outline: as §2
U-87 MG [15] = test: Antiproliferative activity against human U87MG cells at 100 nM after 72 hrs by MTS assay; type: functional, cell-based; conditions: U-87MG ATCC; outline: as §2
[16] = biological target: T1, Protein Mdm4 (Homo sapiens); test: Inhibition of MDM4 in human U87MG cells assessed as increase in PUMA mRNA expression at 100 nM after 24 hrs in presence of alphaVbeta3 inhibitor cilengitide by RT-PCR method; type: cell-based
Outline: (§4)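 U87MG cells exposed to agents at 100 nM, alone or combined, for 8 or 24 h; total RNA extracted, cDNA made from 500 ng RNA, MDM2, PUMA and p21 transcripts quantified by real-time PCR. Data as % of DMSO control, mean ± SEM, N = 3.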

U-87 MG [17] = test: Anti-invasive activity in human U87MG cells at 10 uM after 24 hrs in presence of MDM2 inhibitor nutlin-3 and alphaVbeta3 inhibitor cilengitide by transwell assay; type: functional, cell-based; conditions: U-87MG ATCC; outline: as §1
[18] = biological target: T1, Protein Mdm4 (Homo sapiens); test: Inhibition of MDM4 in human U87MG cells assessed as increase in PUMA mRNA expression at 100 nM after 24 hrs by RT-PCR method; type: cell-based; outline: as §4
MDM4 (Homo sapiens) = MDM4 (Homo sapiens) (UniProt O15151); test: Inhibition of MDM4 in human U87MG cells assessed as increase in PUMA mRNA expression at 100 nM after 24 hrs in presence of MDM2 inhibitor nutlin-3 and alphaVbeta3 inhibitor cilengitide by RT-PCR method
[19] = biological target: T1, Protein Mdm4 (Homo sapiens); test: Inhibition of MDM4 in human U87MG cells assessed as increase in p53 accumulation at 100 nM after 24 hrs in presence of MDM2 inhibitor nutlin-3 and alphaVbeta3 inhibitor cilengitide by Western blot method; type: cell-based
Outline: (§5)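 U87MG cells treated 24 h with agents at 100 nM, alone or combined; 40 μg lysate protein resolved by SDS-PAGE, immunoblotted for p53 with GAPDH loading control; bands quantified by densitometry as % of DMSO control (mean ± SEM, N = 3).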

[20] = biological target: T1, Protein Mdm4 (Homo sapiens); test: Inhibition of MDM4 in human U87MG cells assessed as increase in p53 accumulation at 100 nM after 24 hrs in presence of MDM2 inhibitor nutlin-3 by Western blot method; type: cell-based; outline: as §5
[21] = biological target: T1, Protein Mdm4 (Homo sapiens); test: Inhibition of MDM4 in human U87MG cells assessed as increase in MDM2 mRNA expression at 100 nM after 8 hrs in presence of MDM2 inhibitor nutlin-3 and alphaVbeta3 inhibitor cilengitide by RT-PCR method; type: cell-based; outline: as §4
[22] = biological target: T1, Protein Mdm4 (Homo sapiens); test: Inhibition of MDM4 in human U87MG cells assessed as increase in PUMA mRNA expression at 100 nM after 24 hrs in presence of MDM2 inhibitor nutlin-3 by RT-PCR method; type: cell-based; outline: as §4
[23] = biological target: T1, Protein Mdm4 (Homo sapiens); test: Inhibition of MDM4 in human U87MG cells assessed as increase in p21 mRNA expression at 100 nM after 24 hrs by RT-PCR method; type: cell-based; outline: as §4
[24] = biological target: T1, Protein Mdm4 (Homo sapiens); test: Inhibition of MDM4 in human U87MG cells assessed as increase in MDM2 mRNA expression at 100 nM after 8 hrs in presence of MDM2 inhibitor nutlin-3 by RT-PCR method; type: cell-based; outline: as §4
U-87 MG [25] = test: Antiproliferative activity against human U87MG cells at 100 nM after 72 hrs in presence of alphaVbeta3 inhibitor cilengitide and MDM2 inhibitor nutlin-3 by MTS assay; type: functional, cell-based; conditions: U-87MG ATCC; outline: as §2

Sequence of Integrin alpha-V/beta-3 (P05106 27-788 limits assumed): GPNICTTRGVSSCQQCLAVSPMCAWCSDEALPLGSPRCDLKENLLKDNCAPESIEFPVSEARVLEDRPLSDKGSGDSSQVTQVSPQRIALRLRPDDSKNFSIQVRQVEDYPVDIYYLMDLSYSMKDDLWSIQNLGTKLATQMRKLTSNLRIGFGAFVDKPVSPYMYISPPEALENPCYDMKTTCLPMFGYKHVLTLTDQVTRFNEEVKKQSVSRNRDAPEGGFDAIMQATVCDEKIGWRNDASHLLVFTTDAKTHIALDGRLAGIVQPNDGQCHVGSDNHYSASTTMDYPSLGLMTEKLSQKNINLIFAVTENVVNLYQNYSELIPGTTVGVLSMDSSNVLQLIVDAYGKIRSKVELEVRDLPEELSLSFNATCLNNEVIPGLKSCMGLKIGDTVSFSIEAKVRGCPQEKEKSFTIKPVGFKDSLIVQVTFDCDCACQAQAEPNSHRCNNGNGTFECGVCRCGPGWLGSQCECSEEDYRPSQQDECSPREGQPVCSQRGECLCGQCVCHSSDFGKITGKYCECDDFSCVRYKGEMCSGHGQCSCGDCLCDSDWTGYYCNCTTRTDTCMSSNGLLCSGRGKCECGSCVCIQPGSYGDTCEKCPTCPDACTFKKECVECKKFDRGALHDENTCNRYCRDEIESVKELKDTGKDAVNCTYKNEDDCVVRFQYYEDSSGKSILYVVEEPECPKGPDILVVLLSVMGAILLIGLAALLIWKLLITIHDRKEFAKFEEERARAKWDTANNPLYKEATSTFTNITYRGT
Sequence of Integrin alpha-V/beta-3 (P06756 31-889 limits assumed): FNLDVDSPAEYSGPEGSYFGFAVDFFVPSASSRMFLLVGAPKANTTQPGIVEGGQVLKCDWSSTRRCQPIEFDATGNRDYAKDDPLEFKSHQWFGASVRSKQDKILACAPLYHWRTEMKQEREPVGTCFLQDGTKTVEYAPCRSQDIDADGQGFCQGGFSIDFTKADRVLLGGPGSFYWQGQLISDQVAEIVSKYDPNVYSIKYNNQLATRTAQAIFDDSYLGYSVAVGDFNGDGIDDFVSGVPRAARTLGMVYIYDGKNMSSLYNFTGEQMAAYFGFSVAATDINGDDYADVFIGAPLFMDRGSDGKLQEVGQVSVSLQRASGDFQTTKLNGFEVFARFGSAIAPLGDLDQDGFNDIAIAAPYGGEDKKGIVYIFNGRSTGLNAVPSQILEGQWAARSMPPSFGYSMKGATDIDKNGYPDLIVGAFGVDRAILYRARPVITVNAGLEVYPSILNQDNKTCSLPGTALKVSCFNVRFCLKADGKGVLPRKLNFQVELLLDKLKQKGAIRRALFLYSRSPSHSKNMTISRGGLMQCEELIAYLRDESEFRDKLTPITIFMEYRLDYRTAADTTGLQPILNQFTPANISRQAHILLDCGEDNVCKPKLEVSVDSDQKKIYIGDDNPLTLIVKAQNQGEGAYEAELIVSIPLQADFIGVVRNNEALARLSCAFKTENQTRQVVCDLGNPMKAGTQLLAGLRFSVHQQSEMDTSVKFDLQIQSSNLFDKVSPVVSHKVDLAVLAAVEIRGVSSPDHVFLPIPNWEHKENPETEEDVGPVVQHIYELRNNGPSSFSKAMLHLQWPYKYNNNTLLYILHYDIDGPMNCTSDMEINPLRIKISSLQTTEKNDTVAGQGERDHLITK
Sequence of Integrin alpha-V/beta-3 (P06756 891-1048 limits assumed): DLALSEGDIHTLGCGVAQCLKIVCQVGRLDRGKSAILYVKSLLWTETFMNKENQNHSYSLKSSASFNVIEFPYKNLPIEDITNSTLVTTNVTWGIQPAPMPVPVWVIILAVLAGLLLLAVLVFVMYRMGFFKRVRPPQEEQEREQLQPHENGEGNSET
Sequence of Integrin alpha-5/beta-1 (P05556 21-798 limits assumed): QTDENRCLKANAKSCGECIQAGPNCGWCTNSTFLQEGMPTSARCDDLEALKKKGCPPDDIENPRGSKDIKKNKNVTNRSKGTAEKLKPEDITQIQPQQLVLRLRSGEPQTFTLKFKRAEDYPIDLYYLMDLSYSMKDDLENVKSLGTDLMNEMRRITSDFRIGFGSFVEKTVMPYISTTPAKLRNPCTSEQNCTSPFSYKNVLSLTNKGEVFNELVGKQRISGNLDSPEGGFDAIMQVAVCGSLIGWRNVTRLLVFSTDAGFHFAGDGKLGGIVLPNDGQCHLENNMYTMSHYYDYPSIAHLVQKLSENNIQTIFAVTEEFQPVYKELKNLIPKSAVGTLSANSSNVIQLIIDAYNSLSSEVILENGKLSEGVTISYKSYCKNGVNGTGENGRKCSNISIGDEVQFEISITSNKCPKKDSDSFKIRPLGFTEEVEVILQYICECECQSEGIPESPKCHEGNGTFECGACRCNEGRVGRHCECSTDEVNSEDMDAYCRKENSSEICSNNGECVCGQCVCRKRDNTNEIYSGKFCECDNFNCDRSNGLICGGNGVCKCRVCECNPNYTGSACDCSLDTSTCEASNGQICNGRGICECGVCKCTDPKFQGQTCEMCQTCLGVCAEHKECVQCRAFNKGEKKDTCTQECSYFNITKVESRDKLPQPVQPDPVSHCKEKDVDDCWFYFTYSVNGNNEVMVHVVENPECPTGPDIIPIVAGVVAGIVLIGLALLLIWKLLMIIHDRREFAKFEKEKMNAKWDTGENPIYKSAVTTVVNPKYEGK
Sequence of Integrin alpha-5/beta-1 (P08648 42-894 limits assumed): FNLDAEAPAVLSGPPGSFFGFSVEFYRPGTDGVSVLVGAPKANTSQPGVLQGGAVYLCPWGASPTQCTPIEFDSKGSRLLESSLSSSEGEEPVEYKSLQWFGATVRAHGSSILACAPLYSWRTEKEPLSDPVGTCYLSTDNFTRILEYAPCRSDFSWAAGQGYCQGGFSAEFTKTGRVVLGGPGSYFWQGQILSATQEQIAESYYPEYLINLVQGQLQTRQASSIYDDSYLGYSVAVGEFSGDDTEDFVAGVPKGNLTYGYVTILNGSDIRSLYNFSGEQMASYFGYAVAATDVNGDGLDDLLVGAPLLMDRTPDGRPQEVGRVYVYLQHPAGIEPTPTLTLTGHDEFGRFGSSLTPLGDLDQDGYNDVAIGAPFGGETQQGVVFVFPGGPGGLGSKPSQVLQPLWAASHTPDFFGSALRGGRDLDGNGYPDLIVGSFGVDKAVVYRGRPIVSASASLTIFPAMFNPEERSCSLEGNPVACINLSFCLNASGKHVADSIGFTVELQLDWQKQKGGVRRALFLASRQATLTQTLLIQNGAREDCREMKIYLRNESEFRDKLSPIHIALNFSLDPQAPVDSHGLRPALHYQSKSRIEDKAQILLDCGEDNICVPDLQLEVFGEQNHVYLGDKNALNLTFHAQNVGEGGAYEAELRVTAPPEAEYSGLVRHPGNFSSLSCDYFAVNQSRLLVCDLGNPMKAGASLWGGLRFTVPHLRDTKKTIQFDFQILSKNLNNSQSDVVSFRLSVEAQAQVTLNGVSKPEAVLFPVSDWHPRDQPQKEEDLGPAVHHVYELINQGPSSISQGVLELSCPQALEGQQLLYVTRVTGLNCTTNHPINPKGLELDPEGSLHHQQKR
Sequence of Integrin alpha-5/beta-1 (P08648 895-1049 limits assumed): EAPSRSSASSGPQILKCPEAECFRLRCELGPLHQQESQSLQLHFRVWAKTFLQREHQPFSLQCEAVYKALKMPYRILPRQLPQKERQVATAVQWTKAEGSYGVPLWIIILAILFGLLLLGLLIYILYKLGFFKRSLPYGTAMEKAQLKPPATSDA
Sequence of E3 ubiquitin-protein ligase Mdm2 (Q00987 whole entry, looked up): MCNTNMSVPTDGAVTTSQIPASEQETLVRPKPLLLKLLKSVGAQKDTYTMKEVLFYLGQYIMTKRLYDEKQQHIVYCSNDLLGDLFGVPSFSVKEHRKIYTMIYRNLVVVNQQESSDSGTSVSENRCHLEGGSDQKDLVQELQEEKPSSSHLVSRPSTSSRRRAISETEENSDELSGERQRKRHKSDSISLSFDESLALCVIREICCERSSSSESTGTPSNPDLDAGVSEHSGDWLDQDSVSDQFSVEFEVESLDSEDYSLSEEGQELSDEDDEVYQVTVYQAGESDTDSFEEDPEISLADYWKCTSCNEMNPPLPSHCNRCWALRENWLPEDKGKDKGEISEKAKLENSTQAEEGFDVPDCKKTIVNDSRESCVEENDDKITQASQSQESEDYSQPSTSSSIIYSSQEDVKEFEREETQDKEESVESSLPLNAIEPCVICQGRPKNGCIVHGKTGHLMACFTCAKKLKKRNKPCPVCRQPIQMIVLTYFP

SMILES: N=C(N)Nc1cccc(C(=O)NCC(=O)N[C@@H](CC(=O)O)C(=O)NCCc2ccccc2)c1
- pIC50 (Integrin alpha-V/beta-3): 8.55
- pIC50 (Integrin alpha-5/beta-1): 7.55

SMILES: N=C(N)Nc1cccc(C(=O)NCC(=O)N[C@@H](CC(=O)O)C(=O)NCc2ccc(Cl)cc2)c1
- pIC50 (Integrin alpha-V/beta-3): 8.89
- pIC50 (Integrin alpha-5/beta-1): 7.32

SMILES: N=C(N)Nc1cccc(C(=O)NCC(=O)N[C@@H](CC(=O)O)C(=O)NC(c2ccccc2)c2ccccc2)c1
- inhibition (Homo sapiens [1]): Active
- Activity (U-87 MG [2]): 80%
- pIC50 (U-87 MG [3]): 6.94
- inhibition (Homo sapiens [4]): Active
- pIC50 (Integrin alpha-V/beta-3): 8.85
- inhibition (Homo sapiens [5]): Active
- inhibition (Homo sapiens [6]): inactive
- pIC50 (Integrin alpha-5/beta-1): 7.66
- Activity (T98G [7]): inactive
- inhibition (Homo sapiens [8]): Active
- Activity (T98G [9]): Active

SMILES: N=C(N)Nc1cccc(C(=O)NCC(=O)N[C@@H](CC(=O)O)C(=O)NCCc2ccc3ccccc3c2)c1
- pIC50 (Integrin alpha-V/beta-3): 8.66
- pIC50 (Integrin alpha-5/beta-1): 7.12

SMILES: C[C@@H](NC(=O)[C@H](CC(=O)O)NC(=O)CNC(=O)c1cccc(NC(=N)N)c1)c1ccccc1
- pIC50 (Integrin alpha-V/beta-3): 8.80
- pIC50 (Integrin alpha-5/beta-1): 7.35

SMILES: C[C@H](NC(=O)[C@H](CC(=O)O)NC(=O)CNC(=O)c1cccc(NC(=N)N)c1)c1ccccc1
- pIC50 (Integrin alpha-V/beta-3): 9.04
- pIC50 (Integrin alpha-5/beta-1): 7.70

SMILES: CC(C)[C@H]1C(=O)N[C@@H](CCCNC(=N)N)C(=O)NCC(=O)N[C@@H](CC(=O)O)C(=O)N[C@H](Cc2ccccc2)C(=O)N1C
- Activity (U-87 MG [2]; U-87MG ATCC): Active
- Activity (U-87 MG [10]): Active
- inhibition [11]: 2.6%
- Activity (U-87 MG [12]): Active
- inhibition [13]: 14.1%
- Activity (U-87 MG [14]): Active
- Activity (U-87 MG [15]): inactive

SMILES: CCOc1cc(/C=C2\C(=O)N(c3ccccc3)N=C2C)cc(Cl)c1OCC(=O)OC
- inhibition [16]: Active
- Activity (U-87 MG [17]): Active
- inhibition [18]: Active
- inhibition (MDM4 (Homo sapiens)): Active
- inhibition [19]: Active
- inhibition [20]: Active
- inhibition [21]: Active
- inhibition [22]: Active
- Activity (U-87 MG [15]): inactive
- inhibition [23]: Active
- inhibition [24]: Active
- Activity (U-87 MG [25]): Active
